pEC50, pIC50, pKd: −log10 of the molar value. In brackets after ≈: the same amount, converted by molar mass. Activity calls are given as the source filed them. The calls are words filed in the database; no cut-off is given here.
Columns and labels:
[1] = target: Free fatty acid receptor 1 (Rattus norvegicus) (UniProt Q8K3T4); experiment: Agonist activity at GPR40 in Sprague-Dawley rat pancreatic islets assessed as induction of glucose-mediated insulin secretion measured after 90 mins in EBSS buffer by ELISA; assay type: tissue-based; conditions: Pancreatic islet
Procedure, shortened: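 Glucose-dependent insulin secretion in mouse MIN6 cells or rat islet cells, scored as secretion above the glucose-alone level.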

[2] = target: Free fatty acid receptor 1 (Rattus norvegicus) (UniProt Q8K3T4); experiment: Agonist activity at Prolink-tagged rat GPR40 fused with EA-tagged beta-arrestin expressed in human U2OS cells assessed as induction of beta-arrestin recruitment measured after 90 mins by beta-galactosidase based PathHunter assay relative to control; assay type: cell-based; conditions: filed as agonist
Procedure, shortened: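 PathHunter β-gal complementation. Cells were incubated overnight at 5000/well in medium with 1% heat-inactivated FBS. Compound was added as a 20-point 2-fold series from a top final of 100 μM (1% DMSO) for 90 min at 37 °C, followed by detection reagents and chemiluminescence read after 1 h at rt.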

[3] = target: T1, Free fatty acid receptor 1 (Homo sapiens, UniProt O14842); experiment: Agonist activity at human recombinant full length GPR40 overexpressed in human HEK293 cells assessed as increase in inositol phosphate accumulation in presence of terbium cryptate-labeled anti IP1/d2-labelled IP1 measured after 120 mins by HTRF assay relative to AMG837; assay type: functional, cell-based; conditions: filed as agonist
Procedure, shortened: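 HEK293 hGPR40 cells (20K/well) were cultured overnight, washed, and held in IP1 stimulation buffer. IP-1 was measured by competitive HTRF immunoassay with terbium cryptate anti-IP1 mAb and d2-labelled IP1.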

[4] = target: T1, Free fatty acid receptor 1; experiment: Displacement of [3H]-(S)-2-(6-((2',6'-dimethyl-4'-(3-(methylsulfonyl)propoxy)biphenyl-3-yl)methoxy)-2,3-dihydrobenzofuran-3-yl)acetic acid from human recombinant full-length GPR40 expressed in human HEK293 cell membrane assessed as dissociation constant measured after 2 hrs by radioligand competitive assay; assay type: cell membranes
[5] = target: Voltage-gated inwardly rectifying potassium channel KCNH2 (Homo sapiens, UniProt Q12809); experiment: Inhibition of human ERG
[6] = target: T2, Peroxisome proliferator-activated receptor alpha (Homo sapiens) (UniProt Q07869); experiment: Displacement of [3H]-[…] from PPARalpha (unknown origin) expressed in baculovirus infected Sf9 insect cells upto 30 uM measured after 10 hrs by microbeta scintillation counting analysis; conditions: dose microM <=30, time 10.0 hrs
T2 sequence (whole entry): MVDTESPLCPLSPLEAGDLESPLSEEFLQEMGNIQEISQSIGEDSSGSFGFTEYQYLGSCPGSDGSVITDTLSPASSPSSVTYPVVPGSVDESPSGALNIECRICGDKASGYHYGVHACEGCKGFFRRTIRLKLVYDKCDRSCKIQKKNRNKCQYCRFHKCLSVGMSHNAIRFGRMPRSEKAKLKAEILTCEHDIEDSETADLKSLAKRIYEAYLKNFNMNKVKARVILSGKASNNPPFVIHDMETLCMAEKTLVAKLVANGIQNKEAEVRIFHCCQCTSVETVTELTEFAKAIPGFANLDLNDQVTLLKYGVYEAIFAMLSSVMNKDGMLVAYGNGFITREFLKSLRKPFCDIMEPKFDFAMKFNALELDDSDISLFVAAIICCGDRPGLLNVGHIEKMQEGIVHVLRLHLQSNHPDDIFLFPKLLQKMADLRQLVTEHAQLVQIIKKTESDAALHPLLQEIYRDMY
Procedure, shortened: (§1)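 Scintillation proximity assay. Sf9 lysates with baculovirus-expressed PPARα (0.3 μg), PPARδ (0.5 μg) or PPARγ (1.25 μg), each with RXRα, were bound via biotinylated DR2 oligo (0.126 nM) to streptavidin yttrium silicate beads. Buffer was HEPES pH 7.8 with KCl, MgCl2, DTT, CHAPS, 14% glycerol and salmon sperm DNA. A 3H reference agonist ligand was used, with 11 compound concentrations, for 10 h. Nonspecific binding was defined with 10000 nM unlabeled reference. Ki was derived from IC50.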

[7] = target: T3, Peroxisome proliferator-activated receptor delta (Homo sapiens) (UniProt Q03181); experiment: Displacement of [3H]-[…] from PPARdelta (unknown origin) expressed in baculovirus infected Sf9 insect cells upto 30 uM measured after 10 hrs by microbeta scintillation counting analysis; conditions: dose microM <=30, time 10.0 hrs; procedure, shortened: as §1
T3 sequence (whole entry): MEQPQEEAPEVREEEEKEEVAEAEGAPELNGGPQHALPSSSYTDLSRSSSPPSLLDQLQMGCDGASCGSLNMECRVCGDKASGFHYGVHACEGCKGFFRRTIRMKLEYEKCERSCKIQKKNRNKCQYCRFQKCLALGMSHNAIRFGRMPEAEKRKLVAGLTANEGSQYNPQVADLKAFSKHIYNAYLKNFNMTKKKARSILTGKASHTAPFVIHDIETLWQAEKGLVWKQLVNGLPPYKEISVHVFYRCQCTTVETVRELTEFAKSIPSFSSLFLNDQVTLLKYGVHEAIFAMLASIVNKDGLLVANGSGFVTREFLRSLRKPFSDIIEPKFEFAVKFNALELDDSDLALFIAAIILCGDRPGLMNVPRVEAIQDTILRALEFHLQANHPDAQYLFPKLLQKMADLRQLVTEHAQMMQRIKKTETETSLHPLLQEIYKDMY

[8] = target: T3, Peroxisome proliferator-activated receptor delta (Homo sapiens); experiment: Agonist activity at human Gal4-fused PPARdelta LBD expressed in African green monkey CV1 cells cotransfected with pRL-SV40 plasmid assessed as maximum efficacy measured after 24 hrs by luciferase reporter gene assay relative to control; assay type: cell-based; conditions: CV-1
Procedure, shortened: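 CV1 African green monkey kidney cells were cotransfected, in DMEM with 5% charcoal-stripped FBS, with two plasmids: an SV40-driven Gal4 DBD–PPARα or PPARδ LBD hybrid, and a 5×Gal4-element firefly luciferase reporter. Cells were replated at 15000/well for 4 h, then exposed to 0.17 nM–10 μM in half-log steps for 24 h. Luciferase was read, normalized to maximum from 10 μM reference agonist, and fit by a 4-parameter model.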

[9] = Lipophilicity, logP of compound; assay type: physicochemical; conditions: octanol/water
[10] = Metabolic stability in mouse liver microsomes assessed as compound hydrolysis incubated for 30 mins by LC-MS/MS analysis; assay type: ADME, Microsome; conditions: read-out: Drug degradation
Procedure, shortened: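 Incubated 30 min with mouse or human liver microsomes. Stability reported as % metabolized.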

[11] = Aqueous solubility of the compound at pH 7.4; assay type: physicochemical; conditions: buffer
[12] = system: Mus musculus; experiment: Hypoglycemic activity in Balb/c mouse assessed as increase in insulin secretion at 0.03 to 3 mg/kg, po administered 60 mins prior to glucose challenge and measured at 3 to 7 mins by IPGTT; assay type: functional, organism-based; conditions: dose 0.03-3 mg/kg
[13] = system: Rattus norvegicus; experiment: Hypoglycemic activity in Zucker fatty diabetes mellitus rat model assessed as reduction in blood glucose level administered orally for 21 days and measured at 10 to 60 mins post glucose challenge on day 21 by OGTT; assay type: functional, organism-based; conditions: dose 0.03-1 mg/kg, time 21.0 day
[14] = system: Mus musculus; experiment: Agonist activity at GPR40 in Balb/c mouse assessed as increase in GLP-1 levels in blood at 30 mg/kg, po measured at 15 to 180 mins by ELISA; assay type: functional, organism-based; conditions: filed as agonist, time lower […], time upper 180.0 min
[15] = target: T1, Free fatty acid receptor 1; experiment: Agonist activity at human recombinant full length GPR40 overexpressed in human HEK293 cells assessed as increase in intracellular calcium level measured over 3 mins by calcium 4 dye based FLIPR assay; assay type: functional, cell-based
Procedure, shortened: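 HEK293 cells overexpressing hGPR40 (25K/well) were cultured overnight in DMEM/F12 with 0.2% FBS and geneticin. Compound was tested at 40 μM–0.1 nM final (20-point, 1% DMSO), and FLIPR fluorescence was read over 3 min.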

Sequence of Free fatty acid receptor 1 (Rattus norvegicus) (Q8K3T4 whole entry, the tested form may be a part): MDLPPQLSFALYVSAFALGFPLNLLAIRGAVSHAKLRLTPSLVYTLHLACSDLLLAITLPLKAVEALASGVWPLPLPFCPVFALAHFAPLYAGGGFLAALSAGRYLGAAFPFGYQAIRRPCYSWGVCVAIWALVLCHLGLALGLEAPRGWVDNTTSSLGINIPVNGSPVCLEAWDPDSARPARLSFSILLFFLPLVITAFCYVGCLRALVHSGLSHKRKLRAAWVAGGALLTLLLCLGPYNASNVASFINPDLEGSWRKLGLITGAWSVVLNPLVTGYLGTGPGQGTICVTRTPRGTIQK
T1 sequence (O14842 whole entry): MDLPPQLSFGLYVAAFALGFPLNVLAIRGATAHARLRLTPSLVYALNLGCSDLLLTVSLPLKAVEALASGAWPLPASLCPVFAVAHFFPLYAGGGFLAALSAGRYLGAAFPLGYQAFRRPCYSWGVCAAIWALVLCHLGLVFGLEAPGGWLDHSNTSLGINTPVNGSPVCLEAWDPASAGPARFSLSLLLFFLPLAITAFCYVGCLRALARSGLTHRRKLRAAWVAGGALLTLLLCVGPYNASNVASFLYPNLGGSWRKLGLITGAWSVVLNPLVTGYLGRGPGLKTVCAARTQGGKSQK
Sequence of Voltage-gated inwardly rectifying potassium channel KCNH2 (Q12809 whole entry): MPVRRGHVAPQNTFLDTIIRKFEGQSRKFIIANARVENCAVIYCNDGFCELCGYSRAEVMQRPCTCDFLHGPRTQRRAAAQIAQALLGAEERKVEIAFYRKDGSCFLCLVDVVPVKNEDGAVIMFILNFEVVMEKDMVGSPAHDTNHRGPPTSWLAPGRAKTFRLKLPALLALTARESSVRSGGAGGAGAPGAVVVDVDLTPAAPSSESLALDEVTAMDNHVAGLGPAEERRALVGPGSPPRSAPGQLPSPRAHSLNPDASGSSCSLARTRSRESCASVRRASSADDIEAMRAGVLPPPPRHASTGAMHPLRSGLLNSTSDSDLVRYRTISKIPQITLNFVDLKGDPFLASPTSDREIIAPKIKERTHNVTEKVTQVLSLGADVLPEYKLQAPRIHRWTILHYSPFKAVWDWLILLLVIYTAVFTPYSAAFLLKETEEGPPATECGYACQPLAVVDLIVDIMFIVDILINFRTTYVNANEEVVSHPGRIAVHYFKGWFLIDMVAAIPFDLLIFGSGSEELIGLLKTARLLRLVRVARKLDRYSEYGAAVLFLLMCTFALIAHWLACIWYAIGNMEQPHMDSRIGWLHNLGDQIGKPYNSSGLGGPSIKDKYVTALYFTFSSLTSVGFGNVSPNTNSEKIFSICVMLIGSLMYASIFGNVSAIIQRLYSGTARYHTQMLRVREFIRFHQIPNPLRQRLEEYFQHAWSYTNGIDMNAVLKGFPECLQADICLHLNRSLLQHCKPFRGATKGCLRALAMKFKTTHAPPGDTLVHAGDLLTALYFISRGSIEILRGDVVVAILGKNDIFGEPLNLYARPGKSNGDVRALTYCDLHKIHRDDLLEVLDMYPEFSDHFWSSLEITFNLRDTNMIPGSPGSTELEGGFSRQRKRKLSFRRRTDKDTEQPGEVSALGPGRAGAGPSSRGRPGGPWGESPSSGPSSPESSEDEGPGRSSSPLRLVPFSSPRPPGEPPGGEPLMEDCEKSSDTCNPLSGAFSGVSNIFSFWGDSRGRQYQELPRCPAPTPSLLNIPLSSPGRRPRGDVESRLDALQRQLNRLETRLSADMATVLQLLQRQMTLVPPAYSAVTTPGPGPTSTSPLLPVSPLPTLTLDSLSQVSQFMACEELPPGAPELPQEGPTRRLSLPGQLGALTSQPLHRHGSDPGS

SMILES | Activity ([1]; filed as agonist) | Emax [2] [%] | Emax [3] [%] | pKd [4] | pIC50 [5] | Activity [6] | Activity [7] | Emax [8] [%] | logP [9] | metabolised at 0.5 h [10] [%] | solubility [11] [µM] | Activity [12] | Activity [13] | Activity [14] | pEC50 [15] | Activity [1]
CC#C[C@@H](CC(=O)O)c1ccc(OCc2ccc(CN3CCC4(C=Cc5ccccc54)CC3)cc2)cc1 [LY2881835] | Active | 124 | 162 | 8.60 | < 5.00 | inactive | inactive | 5 | 4.9 | 79 | 61 (≈ 30 µg/mL) | Active | Dose-dependent effect | Active | – | –
CC#C[C@@H](CC(=O)O)c1ccc(OCc2ccc(CN3CCC4(CCc5ccccc54)CC3)cc2)cc1 | Active | 135 | 249 | 8.66 | – | inactive | inactive | – | – | – | – | – | – | – | 7.72 | –
CC#C[C@@H](CC(=O)O)c1ccc(OCc2ccc(CN3CCC4(CC3)CN(C)c3ccccc34)cc2)cc1 | Active | 126 | 268 | 8.02 | – | inactive | inactive | – | – | – | – | – | – | – | 7.26 | –
CC#C[C@@H](CC(=O)O)c1ccc(OCc2ccc(CN3CCCc4cccc(OC)c43)s2)cc1 | – | 121 | – | – | < 5.00 | – | – | 1 | 5.2 | 38 | > 100 | Active | Dose-dependent effect | Active | – | –
CC#C[C@@H](CC(=O)O)c1ccc(OCc2ccc(CN3CCC4(CCc5ccccc54)CC3)s2)cc1 | Active | 108 | 132 | 8.46 | < 5.00 | inactive | inactive | 2 | 5 | 98 | 89 (≈ 44.5 µg/mL) | Active | Dose-dependent effect | Active | 8.10 | –
O=C(O)CCc1ccc(OCc2ccc(CN3CCC4(C=Cc5ccccc54)CC3)cc2)cc1F | – | 114 | 282 | 7.24 | – | inactive | inactive | – | – | – | – | – | – | – | 6.74 | inactive
CC#C[C@@H](CC(=O)O)c1ccc(OCc2ccc(CN3CCC4(C=Cc5ccccc54)CC3)s2)cc1 | Active | 113 | 145 | 8.70 | – | inactive | inactive | – | – | – | – | – | – | – | 7.92 | –
O=C(O)C[C@@H](c1ccc(OCc2ccc3nc(-c4ccccc4)nn3c2)cc1)c1ccon1 | – | 61 | 124 | 7.43 | – | inactive | inactive | – | – | – | – | – | – | – | 7.85 | inactive

From ChEMBL document CHEMBL4765234 (J Med Chem, 2016)
